Measurements gathered from unrelated publications.
Target: Aurora kinase A (AURKA, Homo sapiens, UniProt O14965)
One construct used (O14965 1-403): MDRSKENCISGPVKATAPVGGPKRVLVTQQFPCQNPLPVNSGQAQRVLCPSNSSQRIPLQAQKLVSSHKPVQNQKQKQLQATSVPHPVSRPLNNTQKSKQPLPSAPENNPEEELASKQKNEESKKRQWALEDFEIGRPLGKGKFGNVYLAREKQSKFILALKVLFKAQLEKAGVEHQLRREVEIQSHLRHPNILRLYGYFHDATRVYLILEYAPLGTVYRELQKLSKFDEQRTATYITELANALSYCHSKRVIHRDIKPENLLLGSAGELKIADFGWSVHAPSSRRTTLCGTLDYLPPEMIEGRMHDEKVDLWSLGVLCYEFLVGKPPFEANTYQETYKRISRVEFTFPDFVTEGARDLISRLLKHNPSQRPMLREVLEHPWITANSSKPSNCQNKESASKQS

| Structure (SMILES) | read-out | method | tested at | remaining binding |
| --- | --- | --- | --- | --- |
| c1cncc(-c2cccc(Nc3nccc(NC4CCCCC4)n3)c2)c1 | binding | competition with immobilised ligand | 10 µM | 5.9% |
| F[C@@H]1CCN(c2nccc(-c3cnn4ncccc34)n2)C1 | binding |  | 1 µM | 91% |
| CS(=O)(=O)NCC[C@H](NC(=O)c1cncc2c1cnn2-c1ccc(F)cc1)c1ccnc(S(C)(=O)=O)c1 | cell-free assay | competition with immobilised ligand | 1 µM | 100% |
| C[C@H]1CCN(c2nccc(-c3cnn4ncccc34)n2)C1 | binding |  | 1 µM | 91% |
| O=C(c1ccc(Nc2ncc(Cl)c(-c3cc4ccccc4s3)n2)cc1)N1CCC(N2CCCC2)CC1 | binding | competition with immobilised ligand | 1 µM | 9.2% |
| C[C@@H]1CN(c2ccc3ncc(-c4ccc5[nH]nc(C6CC6)c5c4)n3n2)C[C@H](C)O1 | binding | competition with immobilised ligand | 0.5 µM | 85% |
| O=C(NCC1CCOCC1)c1n[nH]cc1NC(=O)c1c(F)cccc1F | binding | competition with immobilised ligand | 1 µM | 87% |
| CNC(=O)[C@@H]1CC[C@@H](n2c(-c3ccc4cnccc4c3)nc3ccc(C(=O)NCc4cccc(C(N)=O)c4)cc32)C1 | binding | competition with immobilised ligand | 1 µM | 100% |
| O=C(c1ccc(Nc2nccc(-c3cc4ccccc4s3)n2)cc1)N1CCC(N2CCCC2)CC1 | binding | competition with immobilised ligand | 1 µM | 33% |
| CC1CCCN1c1nccc(-c2cnn3ncccc23)n1 (centres unmarked) | binding |  | 1 µM | 87% |
| Nc1ncc2c(n1)-c1c([nH]c3ccc(C#CC4CC4)cc13)CCCC2 | binding | competition with immobilised ligand | 1 µM | 80% |
| COc1ccc2cc(OCC3(C(=O)O)CN(C(=O)c4ccc(F)cc4)C3)ccc2c1 | cell-free assay | competition with immobilised ligand | 1 µM | 100% |
| COc1cnc(Nc2cccc(S(N)(=O)=O)c2)nc1N1CCN(c2ccccc2)CC1 | binding | competition with immobilised ligand | 1 µM | 85% |
| Cc1c(NC(=O)c2cc(C(N)=O)nc3cc(F)ccc23)c(C(F)(F)F)nn1Cc1ccc(C(C)(C)C)cc1 | cell-free assay | competition with immobilised ligand | 1 µM | 100% |
| CN(C)c1nccc(-c2cnc3ncccn23)n1 | binding |  | 1 µM | 49% |
| COc1cc(-c2cn(C3CCc4ccccc4N(CC(F)(F)F)C3=O)nn2)ccc1-n1ccc(C)n1 (centres unmarked) | cell-free assay | competition with immobilised ligand | 1 µM | 58% |
| O=C(NCCCN1CCOCC1)c1ccc(Nc2ncc(Cl)c(-c3ccc(Cl)s3)n2)cc1 | binding | competition with immobilised ligand | 1 µM | 12% |
| Nc1cnc(N2CCc3cc(S(=O)(=O)Nc4c(F)cc(Cl)cc4F)cc(N4CCCC4=O)c32)nc1 | cell-free assay | competition with immobilised ligand | 1 µM | 100% |
| CCN1CCN(Cc2ccc(C(=O)Nc3ccc(C)c(Oc4ccc5c(c4)CC(=O)N5)c3)cc2C(F)(F)F)CC1 | binding | competition with immobilised ligand | 1 µM | 100% |
| CN(C(=O)c1ccccc1)c1cc(N(C)c2ccc3c(c2)CCc2ccc(C(=O)NCCN4CCOCC4)cc2C3=O)ccc1F | cell-free assay | competition with immobilised ligand | 1 µM | 100% |
| C[C@@H](c1ccc(-n2cnc3c(N)ncnc32)cc1)N1CCc2nn(C)c(Cc3ccccc3)c2C1=O | binding | competition with immobilised ligand | 0.1 µM | 73% |
| Cc1cnn2ncc(-c3ccnc(N(C)C)n3)c2c1 | binding |  | 1 µM | 99% |
| O=C(NCc1ncc(C(F)(F)F)cc1Cl)c1ccc2c(c1)C1(CCS(=O)(=O)CC1)[C@@H](C1CC1)N2S(=O)(=O)c1ccc(F)cc1 | cell-free assay | competition with immobilised ligand | 1 µM | 81% |
| COc1ncc2cc3ccccc3nc2c1C#N | cell-free assay | competition with immobilised ligand | 5 µM | 100% |
| O=C(NS(=O)(=O)c1ccc(NCC2CCOCC2)c([N+](=O)[O-])c1)c1ccc(N2CCN(Cc3ccc(C(F)(F)F)cc3-c3ccc(Cl)cc3)CC2)cc1Oc1cnc2[nH]ccc2c1 | cell-free assay | competition with immobilised ligand | 1 µM | 96% |
| N[C@@H]1CCN(c2nccc(-c3cnn4ncccc34)n2)C1 | binding |  | 1 µM | 100% |
